Laboratory results: ChEMBL document CHEMBL1144676, “Synthesis and structure-activity relationships of a series of benzazepine derivatives as 5-HT2C receptor agonists” (Bioorg Med Chem, 2008)

Assays:
[1] = biological target: T1, 5-hydroxytryptamine receptor 2C (Homo sapiens, UniProt P28335); experiment: Displacement of [3H]5-HT from human 5HT2C receptor expressed in CHO cells; format: cell-based
T1 sequence (P28335 whole entry): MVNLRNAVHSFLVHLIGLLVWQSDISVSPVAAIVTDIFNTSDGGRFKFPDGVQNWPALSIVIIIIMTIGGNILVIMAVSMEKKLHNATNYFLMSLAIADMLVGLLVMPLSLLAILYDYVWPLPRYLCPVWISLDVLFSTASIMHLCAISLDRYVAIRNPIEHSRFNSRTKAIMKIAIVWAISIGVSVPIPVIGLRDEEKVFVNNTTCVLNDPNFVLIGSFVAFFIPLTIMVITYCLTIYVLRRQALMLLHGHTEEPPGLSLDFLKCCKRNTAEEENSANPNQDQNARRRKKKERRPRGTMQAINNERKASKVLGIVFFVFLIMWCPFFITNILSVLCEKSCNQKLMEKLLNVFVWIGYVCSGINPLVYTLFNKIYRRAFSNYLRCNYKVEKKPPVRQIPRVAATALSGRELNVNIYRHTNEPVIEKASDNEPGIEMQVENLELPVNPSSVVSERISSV
How it was run: (§1)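 Radioligand displacement of [3H]5-HT using membranes from CHO cells (5-HT2C, 5-HT2A) or HEK293-EBNA cells (5-HT2B). Medium: 50 mM Tris-HCl pH 7.4, 4 mM CaCl2, pargyline, 0.1 mg/mL ascorbic acid. Incubated 37 C for 30 min, then vacuum-filtered on PEI-treated GF/B filters and counted by scintillation. Non-specific binding defined with 10 µM 5-HT. Ki obtained by Cheng-Prusoff.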

[2] = biological target: T2, 5-hydroxytryptamine receptor 2A (Homo sapiens, UniProt P28223); experiment: Displacement of [3H]5-HT from human 5HT2A receptor expressed in CHO cells; format: cell-based; how it was run: as §1
[3] = biological target: 5-hydroxytryptamine receptor 2B (Homo sapiens, UniProt P41595); experiment: Displacement of [3H]5-HT from human 5HT2B receptor expressed in HEK293-EBNA cells; format: cell-based; how it was run: as §1
[4] = biological target: Serotonin 2 receptors; 5-HT2a & 5-HT2c (Homo sapiens) (UniProt P28223+P28335); experiment: Selectivity for human 5HT2C receptor over human 5HT2A receptor
[5] = organism: Homo sapiens; experiment: Selectivity for human 5HT2C receptor over human 5HT2B receptor
[6] = biological target: T3, 5-hydroxytryptamine receptor 2C (Homo sapiens) (UniProt P28335); experiment: Intrinsic activity at human 5HT2C receptor expressed in CHO cells assessed as myo-[3H]inositol turnover relative to 5-hydroxytryptamine; format: functional, cell-based
T3 sequence (whole entry): T1 sequence (P28335 whole entry)
How it was run: (§2)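 Receptor-expressing CHO cells cultured 1 day, then labelled 24 h with myo-[3H]inositol (3 µCi/mL). Cells washed, held in PBS 20 min, then PBS-LiCl 20 min, then exposed 20 min to compound in PBS-LiCl. Stopped with PCA; [3H]inositol phosphates isolated on AG1-X8 anion-exchange columns and counted. Emax expressed relative to 10 µM 5-HT (100%), derived by non-linear fitting.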

[7] = biological target: T2, 5-hydroxytryptamine receptor 2A; experiment: Intrinsic activity at human 5HT2A receptor expressed in CHO cells assessed as myo-[3H]inositol turnover relative to 5-hydroxytryptamine; format: functional, cell-based; how it was run: as §2
[8] = tested on: Rattus norvegicus; experiment: Effect on penile erection in po dosed rat; format: functional; conditions: read-out: MED
How it was run: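 Rats given compound orally and placed singly in clear cages; penile erections counted over 30 min post-dose, with testing between 13:00 and 19:00. Erection scored as pelvic thrusts, rising onto hind limbs, engorged penis and licking. MED taken as the lowest dose differing from vehicle at p < 0.05.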

[9] = tested on: Rattus norvegicus; experiment: Cardiovascular effect in po dosed rat assessed as increase in mean arterial blood pressure; format: functional, organism-based; conditions: Artery
How it was run: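 Carotid artery catheterised under pentobarbital (60 mg/kg ip). After at least 2 days of recovery, conscious rats stabilised ≥30 min in cages and then dosed orally at 3–30 mg/kg. Mean arterial blood pressure recorded via the catheter. A 5-HT2A antagonist, MDL100907, was also used.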

Serotonin 2 receptors; 5-HT2a & 5-HT2c (Homo sapiens), sequence (P28223 whole entry, looked up, one chain of several): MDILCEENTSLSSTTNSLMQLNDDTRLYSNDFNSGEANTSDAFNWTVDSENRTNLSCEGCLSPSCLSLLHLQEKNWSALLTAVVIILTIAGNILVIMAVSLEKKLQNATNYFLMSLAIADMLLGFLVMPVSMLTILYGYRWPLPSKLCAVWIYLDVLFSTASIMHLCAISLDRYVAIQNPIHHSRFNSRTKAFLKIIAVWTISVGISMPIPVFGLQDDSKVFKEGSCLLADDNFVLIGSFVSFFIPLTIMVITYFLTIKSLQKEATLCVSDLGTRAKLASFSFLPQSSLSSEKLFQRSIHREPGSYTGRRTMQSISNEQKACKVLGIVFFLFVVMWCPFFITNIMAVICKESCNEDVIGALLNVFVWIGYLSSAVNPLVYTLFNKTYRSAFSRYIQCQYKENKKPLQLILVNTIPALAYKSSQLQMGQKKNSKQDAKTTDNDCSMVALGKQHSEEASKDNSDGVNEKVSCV
T2 sequence (P28223 whole entry): as the sequence (P28223 whole entry, looked up, one chain of several) above
5-hydroxytryptamine receptor 2B, sequence (P41595 whole entry): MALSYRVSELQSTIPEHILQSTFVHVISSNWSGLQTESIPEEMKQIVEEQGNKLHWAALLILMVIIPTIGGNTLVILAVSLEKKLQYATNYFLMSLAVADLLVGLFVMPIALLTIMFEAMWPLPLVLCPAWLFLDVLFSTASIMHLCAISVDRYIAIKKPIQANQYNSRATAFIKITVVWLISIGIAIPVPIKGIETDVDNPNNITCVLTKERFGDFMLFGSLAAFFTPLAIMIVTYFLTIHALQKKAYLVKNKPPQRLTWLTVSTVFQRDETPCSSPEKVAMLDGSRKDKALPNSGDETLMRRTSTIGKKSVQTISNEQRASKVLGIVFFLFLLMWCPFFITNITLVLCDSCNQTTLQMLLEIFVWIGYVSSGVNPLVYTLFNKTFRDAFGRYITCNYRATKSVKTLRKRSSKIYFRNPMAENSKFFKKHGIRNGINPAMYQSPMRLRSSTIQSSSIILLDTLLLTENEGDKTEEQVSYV

SMILES: c1cc2ccc3c(c2o1)CCNCC3
- Ki [1]: 23 nM
- Ki [2]: 99 nM
- Ki [3]: 34 nM
- Ratio Ki [4]: 4
- Ratio Ki [5]: 1
- Emax [6]: 57%
- Emax [7]: 40%

SMILES: CN1CCc2ccc([N+](=O)[O-])c(Cl)c2CC1
- Ki [1]: 66 nM
- Ki [2]: 400 nM
- Ki [3]: 1000 nM
- Ratio Ki [4]: 6
- Ratio Ki [5]: 5
- Emax [6]: 85%
- Emax [7]: 7%

SMILES: Clc1ccc2c(c1Cl)CCNCC2
- Ki [1]: 8.8 nM
- Ki [2]: 93 nM
- Ki [3]: 100 nM
- Ratio Ki [4]: 11
- Ratio Ki [5]: 11
- Emax [6]: 87%
- Emax [7]: 27%
- minimal effective dose [8]: 0.3 mg/kg

SMILES: c1cc2c3c(ccc2o1)CCNCC3
- Ki [1]: 20 nM
- Ki [2]: 46 nM
- Ki [3]: 90 nM
- Ratio Ki [4]: 2
- Ratio Ki [5]: 5
- Emax [6]: 82%
- Emax [7]: 47%

SMILES: CCc1cc2c(ccc3cnn(C[C@H](C)N)c32)o1
- Ki [3]: 2.5 nM
- Ratio Ki [4]: 15
- Ratio Ki [5]: 2.8
- minimal effective dose [8]: 0.3 mg/kg
- Activity [9]: Dose-dependent effect

SMILES: Clc1c(Br)ccc2c1CCNCC2
- Ki [1]: 2.4 nM
- Ki [2]: 10 nM
- Ki [3]: 25 nM
- Ratio Ki [4]: 4
- Ratio Ki [5]: 10
- Emax [6]: 71%
- Emax [7]: 32%

SMILES: O=[N+]([O-])c1ccc2c(c1Cl)CCNCC2
- Ki [1]: 14 nM
- Ki [2]: 51 nM
- Ki [3]: 300 nM
- Ratio Ki [4]: 4
- Ratio Ki [5]: 21
- Emax [6]: 86%
- Emax [7]: 38%

SMILES: CNc1ccc2c(c1Cl)CCNCC2
- Ki [1]: 46 nM
- Ki [2]: 90 nM
- Ki [3]: 210 nM
- Ratio Ki [4]: 2
- Ratio Ki [5]: 5
- Emax [6]: 81%
- Emax [7]: 90%

SMILES: COc1ccc2c(c1Cl)CCNCC2
- Ki [1]: 20 nM
- Ki [2]: 62 nM
- Ki [3]: 84 nM
- Ratio Ki [4]: 3
- Ratio Ki [5]: 4
- Emax [6]: 88%
- Emax [7]: 56%

SMILES: Fc1ccc2c(c1Cl)CCNCC2
- Ki [1]: 43 nM
- Ki [2]: 130 nM
- Ki [3]: 410 nM
- Ratio Ki [4]: 3
- Ratio Ki [5]: 10
- Emax [6]: 80%
- Emax [7]: 26%

SMILES: N#Cc1ccc2c(c1Cl)CCNCC2
- Ki [1]: 5.1 nM
- Ki [2]: 30 nM
- Ki [3]: 65 nM
- Ratio Ki [4]: 6
- Ratio Ki [5]: 13
- Emax [6]: 81%
- Emax [7]: 23%
